Drawing on ChEMBL document CHEMBL1139633, “Antimalarial activity and synthesis of new trisubstituted pyrimidines” (2005), this text covers MIC for 31 compounds.

Converted amounts (≈) assume the structure as drawn.

For this test, the system named is Plasmodium falciparum. The experiment in a line: Minimum inhibitory concentration against schizont maturation in Plasmodium falciparum NF-54. The format is functional. The method in brief:
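Rieckmann micro-assay with P. falciparum NF-54 cultured in RPMI-1640 (25 mM HEPES, 1% D-glucose, 0.23% NaHCO3, 10% heat-inactivated human serum), sorbitol-synchronized to ring stage. Start at ~1% parasitaemia, 3% haematocrit; compounds 0.25–50 µg/mL in duplicate, 37 °C candle jar, 36–40 h. Giemsa smears scored by microscopy; MIC = lowest concentration blocking complete maturation to schizonts.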
For orientation: MIC means the lowest concentration that inhibits growth of the organism. The low end stands for a more susceptible organism, the high end for a less susceptible organism. `O=[N+]([O-])c1cccc(-c2cc(-c3ccncc3)nc(N3CCN(c4ccccc4)CC3)n2)c1` gave an MIC of 10 µg/mL (≈ 22.8 µM).
As for `COc1ccc(-c2cc(-c3ccncc3)nc(N3CCN(c4ccccc4)CC3)n2)cc1`, the figure is 2 µg/mL (≈ 4.72 µM); as for `Clc1ccc(-c2cc(-c3ccncc3)nc(N3CCN(Cc4ccccc4)CC3)n2)cc1`, 10 µg/mL (≈ 22.6 µM); as for `COc1cc(-c2cc(-c3ccncc3)nc(N3CCN(c4ccccc4)CC3)n2)cc(OC)c1OC`, 50 µg/mL (≈ 103 µM).
Then `COc1cc(OC)c(-c2cc(-c3ccncc3)nc(N3CCN(c4ccccc4)CC3)n2)cc1OC`, with 10 µg/mL (≈ 20.7 µM).
The compound `CSc1ccc(-c2cc(-c3ccncc3)nc(N3CCN(C)CC3)n2)cc1` had an MIC of 1 µg/mL (≈ 2.65 µM). Against the preceding compound, the MIC is about 10-fold lower.
As for `c1ccc(CN2CCN(c3nc(-c4ccccc4)cc(-c4ccncc4)n3)CC2)cc1`, the figure is 2 µg/mL (≈ 4.91 µM); as for `Cc1ccc(-c2cc(-c3ccncc3)nc(N3CCN(c4ccccc4)CC3)n2)cc1C`, 2 µg/mL (≈ 4.74 µM); as for `Cc1ccc(-c2cc(-c3ccncc3)nc(N3CCN(c4ccccc4)CC3)n2)cc1`, 1 µg/mL (≈ 2.45 µM).
As for `CSc1ccc(-c2cc(-c3ccncc3)nc(N3CCN(Cc4ccccc4)CC3)n2)cc1`, the figure is 2 µg/mL (≈ 4.41 µM).
As for `COc1cc(-c2cc(-c3ccncc3)nc(N3CCN(Cc4ccccc4)CC3)n2)cc(OC)c1OC`, the figure is 10 µg/mL (≈ 20.1 µM); as for `Clc1ccc(-c2cc(-c3ccncc3)nc(N3CCN(c4ccccc4)CC3)n2)cc1`, 10 µg/mL (≈ 23.4 µM); as for `Cc1ccc(-c2cc(-c3ccncc3)nc(N3CCN(C)CC3)n2)cc1`, 1 µg/mL (≈ 2.89 µM).
As to `COc1ccc(OC)c(-c2cc(-c3ccncc3)nc(N3CCN(c4ccccc4)CC3)n2)c1`, 2 µg/mL (≈ 4.41 µM) was the least that counted as inhibitory (MIC).
Then `COc1ccc(OC)c(-c2cc(-c3ccncc3)nc(N3CCN(Cc4ccccc4)CC3)n2)c1`, with 1 µg/mL (≈ 2.14 µM); and `COc1cc(OC)c(-c2cc(-c3ccncc3)nc(N3CCN(C)CC3)n2)cc1OC`, with 2 µg/mL (≈ 4.74 µM); and `COc1ccc(OC)c(-c2cc(-c3ccncc3)nc(N3CCN(C)CC3)n2)c1`, with 0.5 µg/mL (≈ 1.28 µM).
As for `Cc1ccc(-c2cc(-c3ccncc3)nc(N3CCN(Cc4ccccc4)CC3)n2)cc1C`, the figure is 1 µg/mL (≈ 2.3 µM).
Then `c1ccc(-c2cc(-c3ccncc3)nc(N3CCN(c4ccccc4)CC3)n2)cc1`, with 10 µg/mL (≈ 25.4 µM); and `CSc1ccc(-c2cc(-c3ccncc3)nc(N3CCN(c4ccccc4)CC3)n2)cc1`, with 10 µg/mL (≈ 22.7 µM).
In turn, `O=[N+]([O-])c1cccc(-c2cc(-c3ccncc3)nc(N3CCN(Cc4ccccc4)CC3)n2)c1` registered an MIC of 2 µg/mL (≈ 4.42 µM).
For the compound `COc1ccc(-c2cc(-c3ccncc3)nc(N3CCN(C)CC3)n2)cc1`, the minimum inhibitory concentration (MIC) stood at 1 µg/mL (≈ 2.77 µM).
Compound `CN1CCN(c2nc(-c3ccncc3)cc(-c3cccc([N+](=O)[O-])c3)n2)CC1` returned a minimal inhibitory concentration (MIC) of 1 µg/mL (≈ 2.66 µM).
Then `Cc1ccc(-c2cc(-c3ccncc3)nc(N3CCN(C)CC3)n2)cc1C`, with 0.5 µg/mL (≈ 1.39 µM); and `Cc1ccc(-c2cc(-c3ccncc3)nc(N3CCN(Cc4ccccc4)CC3)n2)cc1`, with 2 µg/mL (≈ 4.74 µM); and `COc1cc(-c2cc(-c3ccncc3)nc(N3CCN(C)CC3)n2)cc(OC)c1OC`, with 10 µg/mL (≈ 23.7 µM).
Then `CN1CCN(c2nc(-c3ccccc3)cc(-c3ccncc3)n2)CC1`, with 1 µg/mL (≈ 3.02 µM).
Then `COc1cc(OC)c(-c2cc(-c3ccncc3)nc(N3CCN(Cc4ccccc4)CC3)n2)cc1OC`, with 2 µg/mL (≈ 4.02 µM).
`CN1CCN(c2nc(-c3ccncc3)cc(-c3ccc(Cl)cc3)n2)CC1` came in with a minimal inhibitory concentration (MIC) of 2 µg/mL (≈ 5.47 µM).
Then `COc1ccc(-c2cc(-c3ccncc3)nc(N3CCN(Cc4ccccc4)CC3)n2)cc1`, with 1 µg/mL (≈ 2.29 µM); and `CCc1nc(N)nc(N)c1-c1ccc(Cl)cc1` [PYRIMETHAMINE], with 10 µg/mL (≈ 40.2 µM).
